Measurements as given in paper PMC9583317 (ACS Omega, 2022).
Numbered stars: 1 amine (or outer) side, 2 acyl side, 3 side chain; on linkers, the order of the positions; unused ones are H or OH. Square brackets hold non-standard residues; d marks the D form. Peptide text beside a SMILES is read from it. X1 = O=C(C(=Cc1ccccc1)N[*:1])[*:2]

What was measured:
[1] = ref [31]; cited from earlier work
trypsin = test: Proteolytic stability with trypsin; format: in vitro ADME; details: 6 h, room temperature
Outline: (§1)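 Self-assembled peptide nanoparticles were exposed to proteinase K or trypsin for 6 h at room temperature with constant low-rpm stirring. Degradation was assessed by reverse-phase HPLC on a C-18 column. Morphological change of enzyme-treated particles was imaged by TEM.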

Proteinase K = Proteinase K (Parengyodontium album, UniProt P06873); test: Proteolytic stability with proteinase K; format: in vitro ADME; details: 6 h, room temperature
Outline: as §1

Red blood cells (RBCs) = test: In vitro hemolysis; format: cell-based; details: human RBC suspension, 39 to 773 μM, 37 °C, 3 h, absorbance 540 nm
Outline: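 Human blood collected in 10% citrate-phosphate-dextrose. RBCs pelleted at 1500g, 10 min, 25 °C, and washed 3–5 times in PBS. A 10% (v/v) packed-RBC suspension was mixed 1:1 with peptide nanoparticles (39–773 μM) or the siRNA nanocomplex (70–280 nM). Incubated 3 h at 37 °C, then re-spun. Released hemoglobin read in supernatant at 540 nm. PBS and 0.2% Triton X-100 served as controls.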

Proteinase K, sequence (P06873 106-384): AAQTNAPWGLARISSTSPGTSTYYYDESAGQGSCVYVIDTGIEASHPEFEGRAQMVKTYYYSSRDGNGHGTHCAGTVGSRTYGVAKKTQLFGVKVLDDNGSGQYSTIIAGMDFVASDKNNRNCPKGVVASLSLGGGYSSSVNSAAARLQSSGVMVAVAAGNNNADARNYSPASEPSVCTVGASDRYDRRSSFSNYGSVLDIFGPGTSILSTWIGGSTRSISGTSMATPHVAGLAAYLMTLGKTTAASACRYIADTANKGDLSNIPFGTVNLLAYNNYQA

Compound | size of nanospheres [1] | stability to trypsin compared with natural analogue RFRGD (trypsin; RP-HPLC C-18, RFRGD NPs in PBS (Fig S2b)) | morphological change after trypsin (TEM) (trypsin; TEM) | proteolytic stability to trypsin (RP-HPLC) (trypsin; constant stirring, RP-HPLC C-18) | morphological change after proteinase K (TEM) (Proteinase K) | hemolysis (Red blood cells (RBCs))
arginine-α,β-dehydrophenylalanine [RΔF] | 60–80 nm |  |  |  |  | 
N=C(N)NCCC[C@H](NC(=O)C(=Cc1ccccc1)NC(=O)[C@@H](N)CCCNC(=N)N)C(=O)NCC(=O)N[C@@H](CC(=O)O)C(N)=O [RΔFRGD] (H-R[X1]RGD-NH2) |  | significantly more stable | no changes in morphological structures | observable degradation | no changes in morphological structures | less than 5%
